Screening data (PubChem)
T cruzi growth-1: inhibitors of T. cruzi proliferation; T. cruzi beta-gal in NIH3T3, GalScreen luminescence, 90 h; inhibition, % at 8.34 µM; hit rate 5.9% among 77,000;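 active means mean inhibition above about 93%, with at least 55% of replicates each passing it, limit read from the data, passing the limit was not always enough; inconclusive means only one of those two conditions holds; inactive means neither condition holds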
IDH1 mut inh: inhibitors of human IDH1 R132H | O75874 | IDH1 R132H reductase, diaphorase/resazurin fluorescence, 60 min | inhibition, % at 10 µM | hit rate 0.18% among 70,000; in the data active means inhibition above about 34%; inconclusive means no clear call, values can overlap the other calls; inactive means below about 11%;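 further: 0% = DMSO and 100% = no enzyme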
Pf Dd2 inh: blocks growth of Plasmodium falciparum Dd2 parasites | activity change, % at 10 µM | hit rate 2.3% among 94,000 | P. falciparum Dd2 growth, SYBR Green, 72 h; active compounds read low; in the data active means activity change below about -80%; inconclusive means no clear call, values can overlap the other calls
GASC1 inh: inhibitors of human demethylase GASC-1 KDM4C; Q9H3R0; hit rate 0.15% among 96,000; inhibition, % at 12.5 µM; GST-KDM4C 2-372, H3K9me3 peptide, LANCE TR-FRET; AID 720574;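 active means mean replicate inhibition above about 25%, with at least 55% of replicates also reaching it, limit read from the data, passing the limit was not always enough; inconclusive means only one of those two conditions met; inactive means neither condition met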
Target sequence (Q9H3R0 2-372 limits assumed): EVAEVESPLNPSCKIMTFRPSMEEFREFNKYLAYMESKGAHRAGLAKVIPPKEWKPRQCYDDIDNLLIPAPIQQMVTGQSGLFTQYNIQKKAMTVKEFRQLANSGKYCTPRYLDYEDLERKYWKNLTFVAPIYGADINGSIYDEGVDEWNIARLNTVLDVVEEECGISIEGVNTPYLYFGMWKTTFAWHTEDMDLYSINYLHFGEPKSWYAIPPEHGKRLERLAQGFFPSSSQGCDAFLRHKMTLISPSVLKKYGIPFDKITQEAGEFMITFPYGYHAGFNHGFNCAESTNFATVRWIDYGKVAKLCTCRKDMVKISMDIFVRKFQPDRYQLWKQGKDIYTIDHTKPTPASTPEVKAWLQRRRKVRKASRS
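Material: GST-tagged GASC-1 (JMJD2C) catalytic fragment, aa 2-372. Input: enzyme final amount 10 nM. Medium: HEPES buffer, pH 7.5, plus ascorbate. Reagent: H3K9me3 peptide substrate, Fe(II), 2-oxoglutarate. Doses: single dose. Times: reaction 30 min RT, detection step 1 h RT. Measured by: LANCE TR-FRET. Evaluation: Fall in 671/618 emission ratio as inhibition.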
T cruzi growth-2: inhibitors of T. cruzi proliferation. T. cruzi beta-gal in NIH3T3, GalScreen luminescence, 90 h. inhibition, % at 8.35 µM. shares compounds with T cruzi growth-1. AID 651739. hit rate 72% among 5,600;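 active means mean replicate inhibition above about 95% and at least 55% of replicates individually reaching it, limit read from the data; inconclusive means only one of the two criteria is met; inactive means neither criterion is met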
T cruzi growth-3: Trypanosoma cruzi proliferation inhibition; shares compounds with T cruzi growth-1; AID 651740; hit rate 21% among 5,600; T. cruzi beta-gal in NIH3T3, GalScreen luminescence, 90 h; inhibition, % at 2.09 µM;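 active means mean inhibition above about 95%, with at least 55% of replicates also reaching it, limit read from the data; inconclusive means meets just one of the two conditions; inactive means meets neither condition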;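 further: plate controls were neutral control median for no effect and positive control median for full effect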
3T3 cytotox: NIH/3T3 (mouse) viability loss | hit rate 14% among 5,600 | NIH/3T3 viability, CellTiter-Glo ATP luminescence, 90 h | AID 651742 | cytotoxicity (signal decrease), % at 8.35 µM | shares compounds with T cruzi growth-1;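 active means mean signal decrease across replicates above about 35% based on untreated-well scatter, with enough replicates individually passing, limit read from the data; inconclusive means no rule stated though some were filed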;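 further: 0% = median of neutral control wells and 100% = median of positive control wells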
NIH3T3 tox 2: kills mouse NIH/3T3 fibroblasts. shares compounds with T cruzi growth-1. NIH/3T3 viability, CellTiter-Glo ATP luminescence, 90 h. inhibition, % at 24.9 µM. hit rate 56% among 5,600. AID 651744;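 active means mean loss of cell viability signal at or above a set limit, and enough replicates individually reaching it; inconclusive means meets only the mean limit or only the replicate share; inactive means meets neither condition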;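 further: 0% = median of neutral control wells and 100% = median of positive control wells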
The depositor's hits bear a star. Sampled rows, rich in hits. Any-hit rate of the full collection: about 5.9%.

For N#Cc1ccccc1NC(=O)COc1ccc(Cl)cc1Cl the results were IDH1 mut inh 0.2.
Cc1ccc(NC(=O)CCn2cnc3ccccc3c2=O)cc1C was read as IDH1 mut inh 0.5.
`O=C(c1ccc(F)cc1)N1C[C@@H]2N[C@H](C1)C2c1ccc(/C=C/c2ccccc2)cc1` (stereo not given in full) gave Pf Dd2 inh -27.1 and GASC1 inh -0.8.
CCc1cccc(C)c1NC(=O)CSc1nc2cc(C)cc(-n3nc4ccccc4n3)c2o1 was read as IDH1 mut inh -0.1.
Screening Cn1cnc(S(=O)(=O)N2CCCCN3[C@@H](CO)[C@@H](c4ccc(-c5ccccc5)cc4)[C@@H]3C2)c1 returned T cruzi growth-1 114.1*, Pf Dd2 inh 23.9, GASC1 inh 1.6, T cruzi growth-2 4.7, T cruzi growth-3 -12.2, 3T3 cytotox -15.3 and NIH3T3 tox 2 39.7*.
CCn1c(SCC(=O)Nc2cc(C)c(Cl)cc2OC)nnc1-c1cccs1 was read as IDH1 mut inh 3.4.
For Cc1ccc(-c2ccc3c(c2)O[C@@H](CN(C)C(=O)Nc2ccc(F)cc2)[C@H](C)CN([C@@H](C)CO)S3(=O)=O)cc1 the results were T cruzi growth-1 119.1*, Pf Dd2 inh -4.5, GASC1 inh -3.6, T cruzi growth-2 95.3*, T cruzi growth-3 42.1, 3T3 cytotox 43.2* and NIH3T3 tox 2 35.3*.
`COc1ccc(NC(=O)CN(C)S(=O)(=O)c2ccc(C)cc2)cc1OC` gave IDH1 mut inh 0.1.
For O=C(Nc1cc(F)ccc1F)N1CCCCN2[C@H](C1)[C@H](c1ccc(C3=CCCCC3)cc1)[C@@H]2CO the results were T cruzi growth-1 78.5, Pf Dd2 inh 5.9 and GASC1 inh 0.0.
CCn1c(SCC(=O)Nc2ccc(C)cc2)nnc1-c1cccnc1 was read as IDH1 mut inh 0.7.
For COc1ccc2c3c([nH]c2c1)[C@@H](CO)N(S(=O)(=O)c1cn(C)cn1)CC31CCN(CC2CCCC2)CC1 the results were Pf Dd2 inh -41.1 and GASC1 inh -0.7.
`C/C=C/c1ccc2c(c1)O[C@@H](CN(C)S(=O)(=O)c1ccccc1OC)[C@H](C)CN([C@@H](C)CO)S2(=O)=O` gave T cruzi growth-1 115.6*, IDH1 mut inh -0.4, Pf Dd2 inh -70.1, GASC1 inh -0.4, T cruzi growth-2 106.9*, T cruzi growth-3 73.9, 3T3 cytotox 44.1* and NIH3T3 tox 2 56.2*.
Screening O=C(COc1ccc([N+](=O)[O-])cc1)Nc1ccccc1OC(F)F returned IDH1 mut inh 0.7.
`CO[C@H]1CN(C)C(=O)c2cc(NC(=O)C3CCCCC3)ccc2OC[C@H](C)NC[C@H]1C` gave T cruzi growth-1 106.8*, IDH1 mut inh 0.1, Pf Dd2 inh -5.3, GASC1 inh 0.2, T cruzi growth-2 9.1, T cruzi growth-3 -2.8, 3T3 cytotox 6.9 and NIH3T3 tox 2 4.4.
